Published values of several laboratories.
MET: Hepatocyte growth factor receptor (MET, Homo sapiens, UniProt P08581)
MET Y1235D: Hepatocyte growth factor receptor (MET, Homo sapiens, UniProt P08581, Y1235D)
MET M1250T: Hepatocyte growth factor receptor (MET, Homo sapiens, UniProt P08581, M1250T)

SMILES	target	read-out	action	technique	concentration	measurement	value
O=S(=O)(NC1CCC(c2cc(F)ccc2F)(S(=O)(=O)c2ccc(Cl)cc2)CC1)C(F)(F)F (stereo not drawn)	MET	cell-free assay	–	competition with immobilised ligand	1 µM	remaining binding	100%
CN(CCCC(F)(F)F)c1nccc(-c2cnn3ncccc23)n1	MET Y1235D	binding	–	–	1 µM	remaining binding	100%
Cc1ccc(NC(=O)c2ccc(C)c(C(F)(F)F)c2)cc1C#Cc1nn(C2CCC(O)CC2)c2ncnc(N)c12 (stereo not drawn)	Hepatocyte growth factor receptor (MET, Homo sapiens, UniProt P08581, D1228N)	cell-free assay	–	–	10 µM	remaining signal	103%
CC(=O)N1CCC(c2ccc(C(=O)NC(=N)N)cc2C(F)(F)F)CC1	MET	cell-free assay	–	competition with immobilised ligand	1 µM	remaining binding	100%
Cc1cc(NC(=O)c2cccc3cc(-c4cccc5[nH]nc(N)c45)ccc23)ccc1F	MET M1250T	enzyme activity	inhibitor	–	0.1 µM	activity vs control	113%
Cc1cnc(NC2CCOCC2)nc1-n1cnc(C(=O)NC(CN)c2cc(F)cc(Cl)c2)c1 (stereo not drawn)	Hepatocyte growth factor receptor (MET, Homo sapiens, UniProt P08581, Y1230D)	enzyme activity	inhibitor	radiometric	1 µM	remaining activity	97%
N[C@H]1CCN(c2nccc(-c3cnn4ncccc34)n2)C1	MET M1250T	binding	–	–	1 µM	remaining binding	100%
CNC(=O)c1cc2c(Oc3ccc(NC(=O)C4(C(=O)Nc5ccc(F)cc5)CC4)cc3)ccnc2cc1OC	Hepatocyte growth factor receptor (MET, Homo sapiens, UniProt P08581, Y1230H)	enzyme activity	inhibitor	radiometric	1 µM	inhibition	99%
CN([C@@H]1CCc2c(CC(=O)O)c3cc(S(C)(=O)=O)ccc3n2C1)S(=O)(=O)c1ccc(F)cc1	MET Y1235D	cell-free assay	–	competition with immobilised ligand	1 µM	remaining binding	100%
